Assay outcomes: PubChem, several laboratories
SIRT5 inh: inhibitors of human sirtuin-5 desuccinylase. inhibition, % at 15 µM. Q9NXA8. AID 652115. actives 1.1% (n = 330,000). Purified SirT5, succinyl-peptide AMC, trypsin-coupled fluorescence; in the data active = inhibition above about 15%
CASP6 VEID inh: inhibitors of human caspase-6; purified caspase-6, Z-VEID-R110 cleavage fluorescence; inhibition, % at 12.5 µM; actives 0.53% (n = 350,000); AID 686996;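 active = mean inhibition across replicates at least about 35%, with every replicate also reaching that limit, limit read from the data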;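 also: 0% = median of neutral control wells and 100% = no fluorescence left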
Target sequence (P55212 24-179 limits assumed): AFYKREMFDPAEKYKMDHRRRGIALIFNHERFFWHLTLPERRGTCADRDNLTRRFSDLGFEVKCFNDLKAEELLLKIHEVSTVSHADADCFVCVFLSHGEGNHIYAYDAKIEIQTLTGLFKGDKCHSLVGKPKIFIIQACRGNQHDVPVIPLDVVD
Target sequence (P55212 194-293 limits assumed): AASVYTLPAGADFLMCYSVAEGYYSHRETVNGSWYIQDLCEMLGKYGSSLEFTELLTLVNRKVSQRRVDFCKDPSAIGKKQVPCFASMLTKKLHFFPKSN
UCH37 inh: human UCH37 deubiquitinating enzyme inhibition; Q9Y5K5; purified proteasome/UCH37, Ub-AMC cleavage fluorescence; inhibition, % (no concentration beside the values); actives 0.33% (n = 330,000);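 active = mean inhibition over replicate wells above about 20%, limit read from the data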;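 also: 0% = compound-free wells with enzyme and 100% = wells lacking proteasome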
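Material: Human UCH37 enzyme supplied as purified proteasome complex | Schedule: 30 min preincubation with enzyme, 25 min cleavage at room temperature | Detection: AMC fluorescence 355/460 nm | Measure: % inhibition of Ub-AMC cleavage fluorescence | Controls: Wells without proteasome as full block, compound-free enzyme plus substrate as uninhibited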
FGF22 binding: FGF22 (human) thermal shift binding; recombinant FGF22 thermal shift, SYPRO orange fluorescence; percent of sucrose octasulfate shift, DMSO zero; activity (Tm shift, normalised), % at 9.99 µM; actives 1.5% (n = 340,000); Q9HCT0;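 active = mean Tm shift, scaled 0 neutral to 100 positive control, at about 1.3% or above, every replicate too, limit read from the data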
Target sequence (Q9HCT0 whole entry, looked up): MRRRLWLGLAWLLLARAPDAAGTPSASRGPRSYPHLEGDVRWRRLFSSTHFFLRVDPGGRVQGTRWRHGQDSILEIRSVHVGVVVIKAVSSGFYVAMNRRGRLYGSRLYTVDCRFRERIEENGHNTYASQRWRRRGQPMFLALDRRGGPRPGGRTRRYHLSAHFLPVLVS
NSD2 HMT inh: blocks human histone methyltransferase NSD2; inhibition, % at 12.5 µM; O96028; NSD2 peptide methylation, AlphaScreen, 120 min; actives 0.54% (n = 310,000); in the data active = inhibition above about 50%
* = called active by the depositor; . = no result shown; ! = a repeat was not active. In the library only some 2.6% were active in any assay of this set; here they are far more common.

SMILES | SIRT5 inh | CASP6 VEID inh | UCH37 inh | FGF22 binding | NSD2 HMT inh
C[C@H]1CN([C@@H](C)CO)S(=O)(=O)c2ccc(C3=CCCCC3)cc2O[C@@H]1CN(C)S(=O)(=O)c1ccc(F)cc1 | 33.3* | 1.2 | . | -0.3 | .
O=C1c2ccccc2CCc2ccccc21 | -0.9 | -0.5 | 0.7 | 0.0 | 0.0
COc1ccc2c3c(n(C)c2c1)[C@H](CO)N(Cc1ccncc1)CC31CN(C(=O)Cc2ccncc2)C1 | . | -1.0 | . | 0.0 | .
C[C@@H]1CN([C@H](C)CO)C(=O)c2cccc(NC(=O)C3CCOCC3)c2O[C@H]1CN(C)Cc1ccc(-c2ccccc2)cc1 | 5.8 | 0.3 | . | -0.1 | .
Cc1ccccc1CSCC(=O)NN=Cc1cccs1 | . | . | 3.4 | . | .
O=C(CCNc1n[nH]c(=O)[nH]c1=O)N/N=C/c1ccc(C(F)(F)F)cc1 | -1.5 | 2.2 | . | 42.9* | -1.4
O=C(NN=Cc1ccc2c(c1)OCO2)c1ccc2c(c1)OCCO2 | . | . | 3.7 | . | .
COc1ccc2nc(C)cc(N3CCC(C(N)=O)CC3)c2c1 | 7.4 | -0.9 | 9.4 | 43.3* | 12.4
COc1ccc(Cc2nnc(SCc3ccc([N+](=O)[O-])cc3)o2)cc1 | 1.4 | -5.3 | 4.5 | 42.2 | -3.6
COc1cc(/C=C(/C#N)c2nc3ccccc3[nH]2)ccc1OCc1ccc(C(=O)O)o1 | 17.8* | 24.3 | . | 1.3 | .
CO[C@@H]1CN(C)C(=O)c2ccc(NC(=O)C3CC3)cc2OC[C@H](C)N(C(=O)CN(C)C)C[C@@H]1C | -1.5 | -1.4 | . | 0.0 | .
COc1ccc(/C=C(\NC(=O)c2ccccc2)C(=O)OCC2CCCN3CCCCC23)cc1OC (stereo not drawn) | 1.9 | 1.2 | 4.5 | 43.8* | 3.8
C[C@@H]1CN([C@H](C)CO)S(=O)(=O)c2ccc(C#CC3CCCC3)cc2O[C@H]1CN(C)C(=O)Cc1ccccc1 | 16.6*! | 5.0 | . | 0.1 | .
C[C@@H]1CN([C@H](C)CO)S(=O)(=O)c2ccc(C#CC3CCCCC3)cc2O[C@@H]1CN(C)Cc1cccnc1 | 98.6* | -0.1 | . | -0.1 | .
Cc1cc(CNC[C@H]2O[C@@H](n3cnc(C(N)=O)n3)[C@H](O)[C@@H]2O)c(C)n1-c1cccnc1 | -1.2 | 10.3 | . | 0.0 | .
C[C@H]1CN([C@@H](C)CO)C(=O)Cc2cc(NS(=O)(=O)c3ccccc3)ccc2O[C@H]1CN(C)C | 2.3 | -4.4 | . | -0.1 | .
O=C1CCCCCN1C(=O)c1ccccc1 | . | 2.6 | 1.0 | 42.9* | 1.3
Cc1ccc(N(C(=O)c2csnn2)C(C(=O)NC2CCCCC2)c2ccccn2)c(C)c1 (stereo not drawn) | 1.3 | . | . | 0.4 | 16.8
Cc1noc(C)c1NC(=O)N(C)C[C@@H]1Oc2c(NS(=O)(=O)c3ccc(F)cc3)cccc2C(=O)N([C@H](C)CO)C[C@H]1C | 0.2 | -1.0 | . | -0.5 | .
CCOC(=O)c1c(CN(C)C)n(C)c2c(O)c(N=NC(N)=O)c3ccc(Br)cc3c12 | -6.4 | 16.5 | 52.2* | -0.4 | 50.0
CC(C)NC(=O)Nc1ccc2c(c1)C(=O)N([C@H](C)CO)C[C@@H](C)[C@H](CN(C)C(=O)Nc1ccccc1)OCCCC[C@@H](C)O2 | 4.2 | -1.8 | . | -0.7 | .
Cc1cc(C(=O)CN2C(=O)C(=O)N(CC(C)C)C2=O)c(C)n1-c1ccccc1F | 0.0 | 2.9 | -1.3 | 43.1* | -0.4
C[C@H](CO)N1C[C@H](C)[C@H](CN(C)Cc2cccc(C(=O)O)c2)OCc2ccccc2-c2c(n(C)c3ccccc23)C1=O | -3.3 | -2.3 | . | -0.3 | .
O=C1O[C@@H](c2ccccc2)[C@@H](c2ccccc2)N2[C@@H](c3ccc(O)cc3)[C@]3(C(=O)Nc4ccc(C#CC5(O)CCCCCC5)cc43)[C@@H](C(=O)N3CCN(c4ncccn4)CC3)[C@H]12 | -3.5 | 0.1 | . | 0.0 | .
CCOC(=O)C1=C(C)N=c2sc(=Cc3cc(Cl)c(OCC(=O)O)c(OC)c3)c(=O)n2C1c1ccccc1Cl (stereo not drawn) | 24.2* | 27.8 | . | 0.0 | .
CCN(CC1COc2ccccc2O1)C(=S)Nc1ccc(F)cc1 (stereo not drawn) | 0.5 | 3.9 | 0.0 | 43.8* | -0.8
Cc1ccc(S(=O)(=O)N(C)C[C@@H]2Oc3ncc(C#CC4(O)CCCC4)cc3C(=O)N([C@H](C)CO)C[C@H]2C)cc1 | 3.0 | -2.3 | . | -0.1 | .
